The record followed here is ChEMBL document CHEMBL1122250, “Synthesis and bacterial metabolism of cis- and trans-2-alkyl analogues of sodium cyclamate” (1983).

For assay [1], the species on record is Rattus norvegicus. Put plainly: Evaluated for the amine formed (during conversion of N-cycloalkylsulfamates to cycloalkylamines) in 10 mL incubation in Control rats. It counts as functional. In a few lines: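 Fresh feces (~5 g) from control rats were suspended in prereduced anaerobic minimal medium (pH 7 ± 0.2), spun at low then high speed, and the pellet resuspended. 1.0 mL suspension plus 9 mL medium and 100 mg sulfamate ran 22–24 h at 44–45 °C with CO2 bubbling. Amine was extracted at pH 10 into CH2Cl2, derivatized with phenyl isocyanate, and read by HPLC-UV 240 nm against an external standard. Reported as total µg per 10 mL.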

For assay [2], the species on record is Rattus norvegicus. The experiment in a line: Evaluated for the amine formed (during conversion of N-cycloalkylsulfamates to cycloalkylamines) in 10 mL incubation in cyclamate-fed rats. The format is functional. In a few lines:
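Rats drank 1% sodium cyclamate for at least 6 weeks; only cyclamate converters were used. Fresh feces (~5 g) were suspended in prereduced anaerobic minimal medium (pH 7 ± 0.2), and the washed bacterial pellet was resuspended. 1.0 mL suspension plus 9 mL medium and 100 mg sulfamate ran 22–24 h at 44–45 °C with CO2 bubbling. Amine was converted to phenylurea with phenyl isocyanate and quantified by HPLC-UV 240 nm against an external standard. Reported as µg per 10 mL.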

Regarding `O=S(=O)([O-])NC1CCCCC1.[Na+]` [SODIUM CYCLAMATE], the results for the Amine formed in the assay filed under Rattus norvegicus [1] and in the assay filed under Rattus norvegicus [2] were 0 µg and 39 µg, respectively.
`CCC1CCCCC1NS(=O)(=O)[O-].[Na+]` (stereo in doubt): in the assay filed under Rattus norvegicus [2], the Amine formed is 35 µg.
Regarding `CC(C)C1CCCCC1NS(=O)(=O)[O-].[Na+]` (trans isomer), the Amine formed in the assay listed under Rattus norvegicus [1] and in the assay listed under Rattus norvegicus [2] was 0 µg each time.
In the case of `CC1CCCCC1NS(=O)(=O)[O-].[Na+]` (cis isomer), the Amine formed in the assay filed under Rattus norvegicus [1] was determined as 402 µg; in the assay filed under Rattus norvegicus [2], 457 µg.
The matching figures for `CC1CCCCC1NS(=O)(=O)[O-].[Na+]` (stereo in doubt): 0 µg and 42 µg.
Consider `CCC1CCCCC1NS(=O)(=O)[O-].[Na+]` (trans isomer), for which the results for the Amine formed in the assay filed under Rattus norvegicus [1] and in the assay listed under Rattus norvegicus [2] were 0 µg and 57 µg, respectively.
`CC(C)C1CCCCC1NS(=O)(=O)[O-].[Na+]` (stereo in doubt): the Amine formed in the assay listed under Rattus norvegicus [1] is 27.9 µg; in the assay filed under Rattus norvegicus [2], 37.5 µg.
